Here are results for five molecules from PMC11447725 (ACS Omega, 2024).

Series [1] can be described thus: Stock solution stability at −30 ± 10 °C. The series is classed as physicochemical. The following applies: for observed conc. after storage: stock solution in methanol, 22 days; for observed conc. after storage / accuracy after storage: n = 3; for time stable in stock solution / accuracy after storage: stock solution; for accuracy after storage: 22 days (text: 20 days), vs fresh. The method in brief:
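HHC and IS methanol stocks were diluted in methanol to 375 and 110 ng/mL (n = 3) and stored at −30 ± 10 °C for 22 days. Peak responses by LC-MS/MS were compared with freshly prepared stocks, and results were checked against nominal values (precision within 15%, accuracy within ±15%).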

The nature of series [2]: Pharmacokinetics of HHC in plasma after single IP administration in mice. The series is classed as in vivo. The following applies: 40 mg/kg. The method in brief: (§1)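 Male mice (18–22 g, acclimatised 1 week) received a single 40 mg/kg dose, IP or by oral gavage, in 0.1% DMSO diluted in 1% hydroxyethyl cellulose (10 μL/g). Four mice per time point (predose, 5–30 min, 1, 2, 4, 8, 24 h) were bled from the left ventricle under anaesthesia into EDTA. Plasma underwent MTBE extraction with butylparaben IS, then negative-ESI LC-MS/MS MRM. Noncompartmental analysis.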

A short description of series [3]: Pharmacokinetics of HHC in plasma after single oral administration in mice. The class given is in vivo. As to conditions: 40 mg/kg. The method in brief: as §1
Series [4] in a line: Long-term stability of HHC in mice plasma at −30 ± 10 °C. The following applies: 20 days; for accuracy after storage / observed conc. after storage: n = 3. The class given is in vitro ADME. The method in brief: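 Blank mouse plasma was spiked at 15 and 375 ng/mL (n = 3) and kept at −30 ± 10 °C for 20 days. Samples were then extracted with MTBE using butylparaben IS and quantified by LC-MS/MS against daily calibration curves. Results were compared with nominal values; acceptance was precision within 15% and accuracy within ±15%.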

The conditions of series [5]: pH 7.4; cited from earlier work.
The nature of series [6]: Tissue distribution of HHC. The class given is in vivo, mice. The following applies: male, mouse, ip, 40 mg/kg. The method in brief: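 Mice were dosed 40 mg/kg IP in 0.1% DMSO/1% hydroxyethyl cellulose, and liver, kidney and brain were removed at the plasma sampling times (n = 4; brain n = 3). Tissues were homogenised 1:10 (w/w) in PBS. Brain was extracted like plasma; kidney and liver received acetone precipitation before MTBE extraction with butylparaben IS. Negative-ESI LC-MS/MS MRM, calibrated at 5–500 ng/mL. Noncompartmental parameters.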

The conditions of series [7]: mice, cited from earlier work.
For series [8] the following is noted: rats, cited from earlier work.
For series [9] the following is noted: oral administration, rats; cited from earlier work.
[10] abbreviates: after intravenous curcumin 20 mg/kg.

As usually defined, the Cmax is the peak of the concentration-time curve. Broadly, the MRT inf is the average time that molecules of a dose stay in the body. As usually defined, the MRT last is a mean duration of stay, worked out from the concentration-time curve. The term half-life denotes the time needed for the level to fall by half in the phase considered. As usually defined, the Tmax is the time from dosing to the highest level. For orientation: AUC(0-inf) means the area under the concentration-time curve extrapolated to infinity. One may read the AUC(0-t) as the area under the concentration-time curve up to a stated or last time point. Low readings indicate low exposure, high ones high exposure.

Each structure is given as a SMILES string. “And” between values parts separate entries of the source, which are not always exact repeats. Equal entries are not always repeated. Where two headings read alike, the source gives them in different places.

With `CCCCOC(=O)c1ccc(O)cc1` [IS, butylparaben, reference compound], in [1], the “time stable in stock solution” value is on record as “at least 22 days” and the accuracy after storage turned out to be 101.80%. In addition, in series [1] (nominal 110.10 ng/mL), the “observed conc. after storage” value stood at 112.08 ± 0.90 ng/mL.
For `COc1cc(CCC(=O)CC(O)CCc2ccc(O)c(OC)c2)ccc1O` (stereo not shown) [HHC, hexahydrocurcumin], the “Cmax after IP relative to oral administration” value in [2] (mice, IP vs oral) is 47.90 times and 47.9 times. For the same molecule, the Cmax is 9300 ± 4290 ng/mL in series [2] (male, mouse, ip); 194 ± 43.5 ng/mL in series [3] (male, mouse, po); 120 ± 54.1 ng/mL in series [6] (brain); 1700 ± 897 ng/mL in [6] (kidney). Also, the MRT inf in series [2] (male, mouse, ip) is 0.875 h; in series [3] (male, mouse, po), 2.58 h; in series [6] (brain), 2.04 h; in series [6] (kidney), 1.94 h; in series [6] (liver), 2.67 h. Besides, the MRT last in series [2] (male, mouse, ip) was 0.708 h; in series [3] (male, mouse, po), 1.61 h; in [6] (brain), 1.05 h; in [6] (kidney), 1.6 h; in series [6] (liver), 2.6 h. The half-life in series [2] (male, mouse, ip, T1/2, IP 40 mg/kg, mice, n = 4) was about 1.52 h; in [2] (male, mouse, ip, half-life, IP 40 mg/kg, mice), about 1.52 h; in series [3] (male, mouse, po, T1/2, oral 40 mg/kg, mice, n = 4), about 2.17 h; in [3] (male, mouse, po, half-life, oral 40 mg/kg, mice) it was about 2.17 h; in series [6] (brain), 1.77 ± 0.98 h; in series [6] (kidney) it was 1.7 ± 0.623 h. The same molecule showed a half-life in series [6] (liver) of 1.74 ± 0.43 h. The Tmax in series [2] (male, mouse, ip, Tmax, IP 40 mg/kg, mice, n = 4) is about 5 min; in [3] (male, mouse, po, Tmax, oral 40 mg/kg, mice, n = 4), about 0.25 h; in series [6] (brain), 5 min; in series [6] (kidney) it was 6.3 min; in series [6] (liver), 5 min. For the same molecule, the AUC(0-inf) in series [3] (male, mouse, po) is 142 ng·h/mL; in series [6] (brain), 21.1 ng·h/mL. For the same molecule, the AUC(0-t) is 127 ng·h/mL in series [3] (male, mouse, po) and 18.7 ng·h/mL in series [6] (brain). The “percent relative bioavailability (AUC0–t oral / AUC0–t IP)” value in series [3] (oral vs IP, mice) came out at 12.28%. Besides, the “stability in plasma samples” value in [4] is listed as “stable”. The accuracy after storage is recorded as 94.81% in series [4] (HQC nominal 375.00 ng/mL), 90.27% in series [4] (LQC nominal 15.00 ng/mL) and 106.15% in series [1]. The figures for the “observed conc. after storage” value in [4] (HQC nominal 375.00 ng/mL), in [4] (LQC nominal 15.00 ng/mL) and in [1] (nominal 375.00 ng/mL) were 355.53 ± 34.51 ng/mL, 13.54 ± 1.03 ng/mL and 398.08 ± 1.45 ng/mL, respectively. The “stability compared with curcumin” value in [5] was “superior stability to curcumin”. Besides, the “time stable in stock solution” value in series [1] is “at least 22 days”.
As to `COc1cc(/C=C/C(=O)CC(=O)CCc2ccc(O)c(OC)c2)ccc1O` [dihydrocurcumin], in series [7] (setting [10]), the “AUC0–∞” value is 6.0 ± 1.2 mg·min/L and the detection in kidneys result was “present”.
Consider `COc1cc(CCC(=O)CC(=O)CCc2ccc(O)c(OC)c2)ccc1O` [tetrahydrocurcumin], for which, in series [7] (setting [10]), the “AUC0–∞” value is given as 12.0 ± 4.0 mg·min/L and the detection in liver entry was “detectable”.
Consider `COc1cc(/C=C/C(=O)CC(=O)/C=C/c2ccc(O)c(OC)c2)ccc1O` [curcumin], for which, in series [7] (setting [10]), the “AUC0–∞” value is reported as 107.0 ± 18.3 mg·min/L. The “T1/2,z” value in series [7] (intravenous curcumin 20 mg/kg, plasma) was 0.538 ± 0.18 h. In [8] (intravenous 10 mg/kg), the “elimination half-life (T1/2,β)” value was 0.742 ± 0.125 h. In [8] (oral 500 mg/kg), the Tmax is 0.695 ± 0.09 h and the “elimination half-life (T1/2,β)” value is 0.468 ± 0.0933 h. The oral bioavailability result in series [8] is “approximately 1%”. Further, the half-life in series [9] is 0.545 h.
